# Published values collected from several papers.
# Each line is one published result; the experiments were not run side by side.
# Target: Serine/threonine-protein kinase MAK (MAK, Homo sapiens, UniProt P20794)
# Sequence (P20794 1-623, as in one of the studies): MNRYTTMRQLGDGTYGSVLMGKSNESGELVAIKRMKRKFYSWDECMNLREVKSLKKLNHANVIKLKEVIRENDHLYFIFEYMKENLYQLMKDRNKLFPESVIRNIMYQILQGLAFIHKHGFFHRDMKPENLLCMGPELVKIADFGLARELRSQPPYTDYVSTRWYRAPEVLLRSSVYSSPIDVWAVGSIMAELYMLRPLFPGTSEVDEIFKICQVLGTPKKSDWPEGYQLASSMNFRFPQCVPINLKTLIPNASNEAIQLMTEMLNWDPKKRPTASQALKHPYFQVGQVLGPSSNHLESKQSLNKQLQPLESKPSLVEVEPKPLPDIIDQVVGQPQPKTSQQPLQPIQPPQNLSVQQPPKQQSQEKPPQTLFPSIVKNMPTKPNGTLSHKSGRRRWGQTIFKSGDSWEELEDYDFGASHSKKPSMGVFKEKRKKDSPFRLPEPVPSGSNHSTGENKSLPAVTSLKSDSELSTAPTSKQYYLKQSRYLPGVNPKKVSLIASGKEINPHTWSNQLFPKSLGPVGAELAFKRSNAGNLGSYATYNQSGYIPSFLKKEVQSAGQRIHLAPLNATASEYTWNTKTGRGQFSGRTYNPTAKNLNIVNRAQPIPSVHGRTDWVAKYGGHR
SMILES,test,conditions,remaining binding [%]
C[C@@H](c1cccc(C#N)c1)n1cc(Cl)cc(C(N)=O)c1=N,"binding, competition with immobilised ligand",1 µM,94
N[C@@H]1CCN(c2nccc(-c3cnn4ncccc34)n2)C1,binding,1 µM,100
C=CC(=O)N1CCC(C(=O)NCC(=O)N2CCN(c3nc(-c4cnc(N)nc4C(F)F)nc(N4CCOCC4)n3)CC2)CC1,"binding, competition with immobilised ligand",1 µM,100
O=C(N1CCS(=O)(=O)CC1)N1C[C@H](c2ccc(OC(F)(F)F)cc2)C[C@H](c2nc(C3CC3)no2)C1,"binding, competition with immobilised ligand",1 µM,100
Cc1cnn2ncc(-c3ccnc(N(C)C)n3)c2c1,binding,1 µM,46
Nc1ncc2c(n1)-c1c([nH]c3ccc(C#CC4CC4)cc13)CCCC2,"binding, competition with immobilised ligand",1 µM,100
O=C(O)[C@H]1[C@H](Cn2nnc3ccccc3c2=O)CC[C@@H]1C(=O)c1ccc(OCCC2CCOCC2)cc1,"binding, competition with immobilised ligand",1 µM,95
CN(C)c1ncc(F)c(-c2cnn3ncccc23)n1,binding,1 µM,91
Cn1nc(C(=O)NCc2ccc(C(=O)O)cc2)cc1-c1ccc2[nH]ccc2c1,"cell-free assay, competition with immobilised ligand",0.1 µM,92
CCN1CCN(Cc2ccc(C(=O)Nc3ccc(C)c(Oc4ccc5c(c4)CC(=O)N5)c3)cc2C(F)(F)F)CC1,"binding, competition with immobilised ligand",1 µM,100
CS(=O)(=O)N1CCCC(NC(=O)[C@H](CCC2CCCCC2)NC(=O)c2ccc(CNC(=O)c3cnc4ccccn34)cc2)C1 (stereo partly shown),"cell-free assay, competition with immobilised ligand",0.1 µM,100
C[C@@H]1CCN(c2nccc(-c3cnn4ncccc34)n2)C1,binding,1 µM,97
Cc1cnc(Nc2ccc(C(=O)N3CCC(N4CCCC4)CC3)cc2)nc1-c1cc2ccccc2s1,"binding, competition with immobilised ligand",1 µM,100
O=C(Nc1cccnn1)N1CCC(=Cc2cccc(Oc3ccc(C(F)(F)F)cn3)c2)CC1,"cell-free assay, competition with immobilised ligand",1 µM,100
CN(c1nccc(-c2cnn3ncccc23)n1)C1CC1,binding,1 µM,100
COc1ncc2cc3ccccc3nc2c1C#N,"binding, competition with immobilised ligand",5 µM,87
O=C(NCC1CCOCC1)c1n[nH]cc1NC(=O)c1c(F)cccc1F,"binding, competition with immobilised ligand",1 µM,56
O=C(c1ccc(Nc2ncc(Cl)c(-c3cc4ccccc4s3)n2)cc1)N1CCC(N2CCCC2)CC1,"binding, competition with immobilised ligand",1 µM,100
COc1cnc(Nc2cccc(S(N)(=O)=O)c2)nc1N1CCN(c2ccccc2)C(=O)C1,"binding, competition with immobilised ligand",1 µM,96
CCCCN(CCCC)C(=O)CN1C[C@H](c2cc(OC)c3c(c2)OCO3)[C@@H](C(=O)O)[C@@H]1CC(C)(C)CCC,"cell-free assay, competition with immobilised ligand",1 µM,100
O=C(NCCCN1CCOCC1)c1ccc(Nc2nccc(-c3cc4ccccc4s3)n2)cc1,"binding, competition with immobilised ligand",1 µM,100
F[C@@H]1CCN(c2nccc(-c3cnn4ncccc34)n2)C1,binding,1 µM,86
